According to PMC12789443 (Nature Communications, 2025):

How the values were obtained:
[1] = test system: E. coli ATCC25922 persister cells; test: Killing efficacy on persister cells; assay type: cell-based; conditions: ampicillin 8×MIC
E. coli ATCC25922 [2] = test: Mice wound; assay type: in vivo; conditions: topical, 15 μL of 4 mg/mL every 4 h, 3 times
Method in brief: (§1)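 Female ICR mice (6–8 weeks), pentobarbital-anaesthetised (75 mg/kg ip), backs shaved; 6-mm full-thickness punch wounds. Bacteria grown in LB (37 °C, 9 h) and dropped onto wounds in saline: S. aureus 3 × 10^6 or E. coli 1 × 10^8 CFU/mL. Treatment in saline started 24 h post-infection; saline controls. Wound tissue excised 4 h after final application for CFU counts; n = 10.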

S. aureus USA300 LAC [3] = test: In vitro bacterial killing kinetics; assay type: cell-based; conditions: exponential growth phase; PBGProOx20 2×MIC and 4×MIC, vancomycin 4×MIC
S. aureus USA300 LAC [4] = test: Mice meningitis model; assay type: in vivo; conditions: 40 mg/kg intraperitoneal daily, 6 times; saline 17%
S. aureus USA300 LAC [5] = test: Mice wound; assay type: in vivo; conditions: topical, 15 μL of 4 mg/mL every 4 h, 3 times
Method in brief: as §1

S. aureus USA300 LAC [6] = test: Mice subcutaneous infection model; assay type: in vivo; conditions: 4 mg/mL every 12 h, 3 times
[7] = test system: S. aureus USA300 LAC biofilm; test: Anti-biofilm assay; assay type: cell-based
[8] = test system: S. aureus-PBGProOx20-P32, S. aureus-ciprofloxacin-P32; test: Cross resistance; assay type: cell-based; conditions: 0.5×MIC, P32 bacteria tested against antibiotics
[9] = test system: S. aureus USA300 persister cells; test: Killing efficacy on persister cells; assay type: cell-based; conditions: ciprofloxacin 10×MIC
E. coli ATCC25922 [10] = test: Mice meningitis model; assay type: in vivo; conditions: 40 mg/kg intraperitoneal daily, 6 times; saline 17%
E. coli ATCC25922 [11] = test: Drug resistance study; assay type: cell-based; conditions: continuous treatment at 0.5×MIC
[12] = test system: E. coli-PBGProOx20-P32, E. coli-moxifloxacin-P32; test: Cross resistance; assay type: cell-based; conditions: 0.5×MIC, P32 bacteria tested against antibiotics
[13] = test system: E. coli ATCC25922 biofilm; test: Anti-biofilm assay; assay type: cell-based

For CC1(C)S[C@@H]2[C@H](NC(=O)[C@H](N)c3ccccc3)C(=O)N2[C@H]1C(=O)O [Ampicillin, ampicillin], which “persister cell viability under antibiotic” value [1] is on record?
Its value is “maintained sustained viability”.

C[C@@H](O)[C@H]1C(=O)N2C(C(=O)O)=C(SCCN=CN)C[C@H]12 [Imipenem, imipenem] was tested. Which “reduction of bacteria in infected wounds” value (E. coli ATCC25922 [2]) did it give?
The value was 2.1 logs.

Which “eradication in time-killing kinetics” value (S. aureus USA300 LAC [3]) does the source give for CN[C@H](CC(C)C)C(=O)N[C@H]1C(=O)N[C@@H](CC(N)=O)C(=O)N[C@H]2C(=O)N[C@H]3C(=O)N[C@H](C(=O)N[C@H](C(=O)O)c4cc(O)cc(O)c4-c4cc3ccc4O)[C@H](O)c3ccc(c(Cl)c3)Oc3cc2cc(c3O[C@@H]2O[C@H](CO)[C@@H](O)[C@H](O)[C@H]2O[C@H]2C[C@](C)(N)[C@H](O)[C@H](C)O2)Oc2ccc(cc2Cl)[C@H]1O [Vancomycin, vancomycin] here?
Its value is “unable to eradicate S. aureus”.

What about the “survival rate, meningitis” value (S. aureus USA300 LAC [4]) of the same compound?
Its value is 50%.

And the “reduction of bacteria in infected wounds” value (S. aureus USA300 LAC [5])?
The value was 1.2 logs.

And the “reduction of bacterial load in infected skin” value (S. aureus USA300 LAC [6])?
The value was “less than 0.5 log CFU/g”.

And the “concentration eradicating mature biofilm” value [7]?
The value was “poor anti-biofilm activity”.

Which results are given for O=C(O)c1cn(C2CC2)c2cc(N3CCNCC3)c(F)cc2c1=O [ciprofloxacin]?
cross-resistance of bacteria treated for 32 passages [8]: acquired resistance to four quinolone antibiotics and ampicillin; persister cell viability under antibiotic [9]: maintained sustained viability

For C[C@@H](O)[C@H]1C(=O)N2C(C(=O)O)=C(S[C@@H]3CN[C@H](C(=O)N(C)C)C3)[C@H](C)[C@H]12 [meropenem], which “survival rate, meningitis” value (E. coli ATCC25922 [10]) is on record?
Its value is 100%.

COc1c(N2C[C@@H]3CCCN[C@@H]3C2)c(F)cc2c(=O)c(C(=O)O)cn(C3CC3)c12 [moxifloxacin] was tested. Which “increase in MIC after 32 passages” value (E. coli ATCC25922 [11]) did it give?
The value was 32 fold.

What about the “cross-resistance of bacteria treated for 32 passages” value [12] of the same compound?
Its value is “acquired resistance to four quinolone antibiotics and ampicillin”.

How did the “concentration eradicating mature biofilm” value [13] turn out when colistin was run?
Its value is 256 ×MIC.
